Among the data in the RNAGym collection of RNA variant scans (doi:10.1002/anie.201605470) are self-cleavage values, retold here.

The chains are these.
B1: Osa-1-4 twister ribozyme (parent)
chain: CCGCCUAACACUGCCAAUGCCGGUCCCAAGCCCGGAUAAAAGUGGAGGGGGCGG

The data set covers variants of B1. The data set can be described thus: self-cleavage, relative activity (ratio to wild type); higher = more cleavage; co-transcriptional. The procedure, abridged: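 A DNA template encoding a 54-nucleotide twister ribozyme from Oryza sativa was made so that each of the 48 positions downstream of the cleavage site carried 97 % wild-type base and 1 % of each other base. Transcription in vitro ran for 2 h at 37 °C, during which the ribozyme could cleave itself. Reverse transcription used a template-switching oligonucleotide, and the products were PCR-amplified and deep-sequenced. Each read was scored as cleaved or uncleaved by whether upstream sequence was present, and relative activity is the fraction cleaved normalised to wild type.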
For the variant CCGCCUAACACUGCCAAUGCCGGUCCCAAGCCCGGAUAAAAGCGGAGGGAGCGG, the self-cleavage stood at 0.35.
The same measure for CCGCCUAACACUGCCAAUGCCGGUCCCAAGCCCGGAUAAAAGGGGAGGGAGCGG: 0.15.
As for CCGCCUAACACUGCCAAUGCCGGUCCCAAGCCCGGACAAAAGUGGAGGGCGCGG, the self-cleavage is 1.05.
Then CCGCCUAACACUGCCAAUGCCGGUCCCAAGCCCGGAAAAAAGUGGAGGGCGCGG, with 0.78; and CCGCCUAACACUGCCAAUGCCGGUCCCAAGCCCGGAGAAAAGUGGAGGGCGCGG, with 1.04.
On to CCGCCUAACACUGCCAAUGCCGGACCCAAGCCCGGAUAAAAGUGGAGGGCGCGG, for which the self-cleavage amounted to 0.08.
For the variant CCGCCUAACACUGCCAAUGCCGGGCCCAAGCCCGGAUAAAAGUGGAGGGCGCGG, the self-cleavage amounted to 0.02.
Then CCGCCUAACACUGCCAAUGCCGGCCCCAAGCCCGGAUAAAAGUGGAGGGCGCGG, with 0.11; and CCGCCUAACACUGCCAAUGCCGGUCCCAAGCCCGGAUAAAAGUGGAGGGCGCGG, with 1.03.
The same measure for CCGCCUAACACUGCCAAUGCCGGUCCCAAGCCCGGAUAAAAGUGGAGGGUGCGG: 1.02; for CCGCCUAACACUGCCAAGGCCGGUCCCAAGCCCGGAUAAAAGUGGAGGGCGCGG: 0.75.
CCGCCUAACACUGCCAACGCCGGUCCCAAGCCCGGAUAAAAGUGGAGGGCGCGG: the self-cleavage turned out to be 0.95.
Take CCGCCUAACACUGCCAAAGCCGGUCCCAAGCCCGGAUAAAAGUGGAGGGCGCGG: the self-cleavage stood at 0.95.
On to CCGCCUAACACUGCCAAUGCCGGUCCCAAGCCCGGAUAAAAGUGGAGGGCGCUG, for which the self-cleavage is 0.11.
The same measure for CCGCCUAACACUGCCAAUGCCGGUCCCAAGCCCGGAUAAAAGUGGAGGGCGCAG: 0.11; for CCGCCUAACACUGCCAAUGCCGGUCCCAAGCCCGGAUAAAAGUGGAGGGCGCCG: 0.06; for CCGCCUAACACUGCCAAUGCCGGUCCCAAGCCCGGAAAAAAGUGGAGGGUGCGG: 0.85.
CCGCCUAACACUGCCAAUGCCGGUCCCAAGCCCGGAGAAAAGUGGAGGGUGCGG: the self-cleavage is 1.04.
Then CCGCCUAACACUGCCAAUGCCGGUCCCAAGCCCGGACAAAAGUGGAGGGUGCGG, with 1.06.
The same measure for CCGCCUAACACUGCCAAUGCCGGACCCAAGCCCGGAUAAAAGUGGAGGGUGCGG: 0.13; for CCGCCUAACACUGCCAAUGCCGGGCCCAAGCCCGGAUAAAAGUGGAGGGUGCGG: 0.02.
On to CCGCCUAACACUGCCAAUGCCGGCCCCAAGCCCGGAUAAAAGUGGAGGGUGCGG, for which the self-cleavage was found to be 0.28.
Then CCGCCUAACACUGCCAAUGCCGGUCCCAAGCCCGGAUAAAAGUGGAGGGUGCGU, with 0.52; and CCGCCUAACACUGCCAAUGCCGGUCCCAAGCCCGGAUAAAAGUGGAGGGUGCGA, with 0.79.
Consider CCGCCUAACACUGCCAAUGCCGGUCCCAAGCCCGGAUAAAAGUGGAGGGUGCGC, for which the self-cleavage was found to be 0.15.
Turning to CCGCCUAACACUGCCAAUGCCGGUCCCAAGCCCGGAUAAAAGUGGAGGGCACGG, the self-cleavage turned out to be 0.71.
On to CCGCCUAACACUGCCAAUGCCGGUCCCAAGCCCGGAUAAAAGUGGAGGGCUCGG, for which the self-cleavage came to 0.32.
As for CCGCCUAACACUGCCAAUGCCGGUCCCAAGCCCGGAUAAAAGUGGAGGGCCCGG, the self-cleavage was 0.08.
With CCGCCUAACACUGCCAAUGCCGGUCCCAAGCCCGGAUAAAAGUGGAGGGUCCGG, the self-cleavage was 0.11.
As to CCGCCUAACACUGCCAAUGCCGGUCCCAAGCCCGGAUAAAAGUGGAGGGUUCGG, the self-cleavage worked out at 0.57.
Then CCGCCUAACACUGCCAAUGCCGGUCCCAAGCCCGGAUAAAAGUGGAGGGUACGG, with 0.66; and CCGCCUAACACUGCCAAUGCCGGUCCCAAGCCCGGAUAAAAGUGGAGGGUGCAG, with 0.61; and CCGCCUAACACUGCCAAUGCCGGUCCCAAGCCCGGAUAAAAGUGGAGGGUGCCG, with 0.09.
On to CCGCCUAACACUGCCAAUGCCGGUCCCAAGCCCGGAUAAAAGUGGAGGGUGCUG, for which the self-cleavage was found to be 0.37.
Then CCGCCUAACACUGCCAAUGCCGGUCCCAAGCCCGGAUAAAAGUGGAGGGCGCGA, with 0.15; and CCGCCUAACACUGCCAAUGCCGGUCCCAAGCCCGGAUAAAAGUGGAGGGCGCGU, with 0.32.
As to CCGCCUAACACUGCCAAUGCCGGUCCCAAGCCCGGAUAAAAGUGGAGGGCGCGC, the self-cleavage turned out to be 0.1.
The same measure for CCGCCUAACACAGCCAAUGCCGGUCCCAAGCCCGGAUAAAAGUGGAGGGUGCGG: 0.82.
As to CCGCCUAACACCGCCAAUGCCGGUCCCAAGCCCGGAUAAAAGUGGAGGGUGCGG, the self-cleavage worked out at 0.62.
The same measure for CCGCCUAACACGGCCAAUGCCGGUCCCAAGCCCGGAUAAAAGUGGAGGGUGCGG: 0.47.
Turning to CCGCCUAACACAGCCAAUGCCGGUCCCAAGCCCGGAUAAAAGUGGAGGGCGCGG, the self-cleavage was determined as 0.35.
Then CCGCCUAACACCGCCAAUGCCGGUCCCAAGCCCGGAUAAAAGUGGAGGGCGCGG, with 0.34; and CCGCCUAACACGGCCAAUGCCGGUCCCAAGCCCGGAUAAAAGUGGAGGGCGCGG, with 0.17; and CCGCCUAACACUGCCAAAGCCGGUCCCAAGCCCGGAUAAAAGUGGAGGGUGCGG, with 0.89.
The same measure for CCGCCUAACACUGCCAACGCCGGUCCCAAGCCCGGAUAAAAGUGGAGGGUGCGG: 0.97; for CCGCCUAACACUGCCAAGGCCGGUCCCAAGCCCGGAUAAAAGUGGAGGGUGCGG: 0.8.
Then CCGCCUAACACUGCCAAUGCCGGUCCCAAGCCCGGAUAAAAGCGGAGGGCGCGG, with 0.45; and CCGCCUAACACUGCCAAUGCCGGUCCCAAGCCCGGAUAAAAGAGGAGGGCGCGG, with 0.75; and CCGCCUAACACUGCCAAUGCCGGUCCCAAGCCCGGAUAAAAGGGGAGGGCGCGG, with 0.36.
